Assay results as given in ChEMBL document CHEMBL1149558, “Synthesis of symmetrical C- and pseudo-symmetrical O-linked disaccharide analogs for arabinosyltransferase inhibitory activity in Mycobacterium tuberculosis” (Bioorg Med Chem Lett, 2007).
≈ marks a conversion by molar mass, not a printed value. Calls of active or inactive are those of the source. The calls are words filed in the database; no cut-off is given here.

Experiments:
[1] = test system: Mycobacterium tuberculosis; test: Antimycobacterial activity against Mycobacterium tuberculosis H37Ra; assay type: functional
Method in brief: (§1)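 Colorimetric broth microdilution against M. tuberculosis H37Ra (ATCC 25177) and M. avium NJ 211. Initial screen at 1.28 and 12.8 μg/mL. Activity was confirmed with […] dilutions at 16, 8 and 4 μg/mL to set the MIC.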

Mycobacterium avium [2] = test: Antimycobacterial activity against Mycobacterium avium at 12.8 ug/mL; assay type: functional, organism-based; method in brief: as §1
[3] = molecular target: T1, Probable arabinosyltransferase A (Mycobacterium tuberculosis) (UniProt P9WNL9); test: Inhibition of Mycobacterium smegmatis arabinosyl transferase assessed as [14C]arabinofuranose incorporation at 3.6 mM; conditions: Mycolicibacterium smegmatis
T1 sequence (whole entry): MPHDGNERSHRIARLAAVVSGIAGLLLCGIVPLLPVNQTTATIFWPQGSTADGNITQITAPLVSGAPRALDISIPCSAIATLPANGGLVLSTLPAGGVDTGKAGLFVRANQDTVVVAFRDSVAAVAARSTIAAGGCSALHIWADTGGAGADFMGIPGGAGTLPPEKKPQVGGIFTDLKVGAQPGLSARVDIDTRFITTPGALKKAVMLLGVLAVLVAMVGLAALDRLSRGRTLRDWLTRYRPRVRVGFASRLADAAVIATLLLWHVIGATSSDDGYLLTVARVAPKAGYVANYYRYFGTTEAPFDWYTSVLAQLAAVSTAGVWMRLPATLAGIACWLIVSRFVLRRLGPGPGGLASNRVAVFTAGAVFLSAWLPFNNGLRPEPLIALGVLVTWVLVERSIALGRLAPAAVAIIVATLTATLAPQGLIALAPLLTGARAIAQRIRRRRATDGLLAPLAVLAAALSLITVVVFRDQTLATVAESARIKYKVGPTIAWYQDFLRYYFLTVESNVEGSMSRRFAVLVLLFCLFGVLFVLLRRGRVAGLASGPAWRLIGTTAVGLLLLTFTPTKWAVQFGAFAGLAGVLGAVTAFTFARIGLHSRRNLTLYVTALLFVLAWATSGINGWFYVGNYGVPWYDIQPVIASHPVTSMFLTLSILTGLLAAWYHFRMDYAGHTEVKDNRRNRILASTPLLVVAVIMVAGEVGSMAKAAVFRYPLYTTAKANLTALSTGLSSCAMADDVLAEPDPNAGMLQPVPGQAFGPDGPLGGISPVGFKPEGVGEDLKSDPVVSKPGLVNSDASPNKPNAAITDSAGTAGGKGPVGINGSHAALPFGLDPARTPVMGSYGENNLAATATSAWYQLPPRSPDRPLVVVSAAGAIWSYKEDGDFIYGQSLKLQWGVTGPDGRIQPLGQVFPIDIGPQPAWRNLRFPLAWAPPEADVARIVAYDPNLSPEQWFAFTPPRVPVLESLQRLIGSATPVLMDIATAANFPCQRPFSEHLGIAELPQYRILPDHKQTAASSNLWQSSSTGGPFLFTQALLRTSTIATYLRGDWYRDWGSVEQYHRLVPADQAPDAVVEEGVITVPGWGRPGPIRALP
Method in brief: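 Cell-free competition arabinosyltransferase acceptor assay with membranes and [14C]DPA as glycosyl donor. The read-out is inhibition of [14C]Araf incorporation into the α(1→5)-linked 1-O-octyl arabinofuranosyl disaccharide acceptor at 0.4 mM. Test compounds were run at 3.6 mM, and IC50 values were also derived.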

Mycobacterium avium [4] = test: Antimycobacterial activity against Mycobacterium avium; assay type: functional; method in brief: as §1

| Structure (SMILES) | MIC [1] [µg/mL] | Activity (Mycobacterium avium [2]) | Activity [3] | MIC (Mycobacterium avium [4]) [µg/mL] |
| --- | --- | --- | --- | --- |
| CC(C)(C)[Si](C)(C)O[C@H]1[C@H](O[Si](C)(C)C(C)(C)C)[C@@H](CN(CC2CCCCC2)CC2CCCCC2)O[C@@H]1CO[C@H]1O[C@H](CN(CC2CCCCC2)CC2CCCCC2)[C@@H](O)[C@@H]1O | > 12.8 | inactive |  |  |
| CC[C@@H](CO)NCCN[C@@H](CC)CO [ETHAMBUTOL] | 2 (≈ 9.79 µM) |  |  |  |
| CC(C)(C)[Si](C)(C)O[C@H]1[C@H](O[Si](C)(C)C(C)(C)C)[C@@H](CO[C@H]2O[C@H](CN=[N+]=[N-])[C@@H](O)[C@@H]2O)O[C@@H]1CN=[N+]=[N-] | 16 (≈ 27.8 µM) | inactive |  |  |
| O[C@H]1[C@H](O)[C@@H](CN(CC2CCCCC2)CC2CCCCC2)O[C@@H]1CC[C@H]1O[C@H](CN(CC2CCCCC2)CC2CCCCC2)[C@@H](O)[C@@H]1O | 16 (≈ 23.6 µM) |  | Active | 16 (≈ 23.6 µM) |
| O[C@H]1[C@H](O)[C@@H](CN(CC2CCCCC2)CC2CCCCC2)O[C@@H]1/C=C/[C@H]1O[C@H](CN(CC2CCCCC2)CC2CCCCC2)[C@@H](O)[C@@H]1O | 8 (≈ 11.9 µM) |  | Active | 8 (≈ 11.9 µM) |
| O[C@@H]1[C@@H](OC[C@H]2O[C@H](CN(CC3CCCCC3)CC3CCCCC3)[C@@H](O)[C@@H]2O)O[C@H](CN(CC2CCCCC2)CC2CCCCC2)[C@H]1O | 8 (≈ 11.8 µM) |  | Active | 16 (≈ 23.6 µM) |
